# Source: PubChem (several laboratories)
# Rows were chosen to be rich in hits. Some 1.5% of all compounds tested hit in one or more screens of this group.
# MT1-MMP act inh – MT1-MMP (human) activation inhibition. GFP/RFP ratio change, % at 20 µM. P50281. actives 0.061% (n = 360,000). HT1080 RFP-PRO-GFP cells, GFP/RFP ratio fluorescence, overnight; percent of plate control window, DMSO zero;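 active means GFP/RFP ratio change of at least 30% with cell ATP level not reduced by more than half and red fluorescence within 50% of control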
#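 Test system: HT1080 cells expressing an RFP-PRO-GFP fluorescent reporter construct / Compound dosing: single-point 20 µM compound, 1% DMSO / Schedule: cells overnight before dosing, compound overnight, 37 °C, 5% CO2 / Evaluation: GFP/RFP fluorescence ratio / Control set: DMSO and RFP-L50D-GFP cell wells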
# UCH37 DUB inh – human UCH37 deubiquitinating enzyme inhibition; purified proteasome/UCH37, Ub-AMC cleavage fluorescence; inhibition, % (concentration not given with the values); Q9Y5K5; actives 0.33% (n = 330,000); AID 588478;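 active means mean inhibition over replicate wells above about 20%, limit read from the data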;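 further: 0% = compound-free wells with enzyme and 100% = wells lacking proteasome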
#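 Schedule: 30 min plus 25 min, room temperature / Material: human UCH37 within purified proteasomes / Technique: AMC fluorescence intensity at 355/460 nm / Buffer or medium: pH 7.4 Tris-HCl (50 mM) with ovalbumin, ATP-MgCl2, DTT / Controls: wells without proteasome as full block, compound-free enzyme plus substrate as uninhibited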
# DAGLB inh – diacylglycerol lipase beta (human) inhibition. Q8NCG7. HEK293T DAGLB membrane lysate, EnzChek fluorogenic substrate. inhibition, % at 5.17 µM. actives 0.059% (n = 340,000); in the data active means inhibition above about 34%;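 further: 0% = enzyme with vehicle and 100% = wells lacking enzyme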
# Fh CTSL1 inh – cathepsin L1 inhibition, PFM18AAP counter-screen. recombinant F. hepatica cathepsin L1, Z-Leu-Arg-MCA fluorescence. inhibition, % at 5.96 µM. actives 0.49% (n = 300,000);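 active means inhibition above the mean of all tested compounds plus 3 SD, set per screening campaign, cut at about 17% in these data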;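 further: 0% = plate median of test compound wells and 100% = 1 µM Z-Phe-Ala-diazomethylketone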
# NRP1-CendR mod – NRP-1/CendR interaction modulation; actives 0.85% (n = 360,000); inhibition, % at 25 µM; O14786; FAM-RPARPAR peptide binding to NRP-1, fluorescence polarization; AID 602438;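 active means inhibition or corrected inhibition above about 18%, plus a signal ratio from 0.5 to 1.5, limit read from the data, passing the limit was not always enough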
# Target sequence (O14786 whole entry, looked up): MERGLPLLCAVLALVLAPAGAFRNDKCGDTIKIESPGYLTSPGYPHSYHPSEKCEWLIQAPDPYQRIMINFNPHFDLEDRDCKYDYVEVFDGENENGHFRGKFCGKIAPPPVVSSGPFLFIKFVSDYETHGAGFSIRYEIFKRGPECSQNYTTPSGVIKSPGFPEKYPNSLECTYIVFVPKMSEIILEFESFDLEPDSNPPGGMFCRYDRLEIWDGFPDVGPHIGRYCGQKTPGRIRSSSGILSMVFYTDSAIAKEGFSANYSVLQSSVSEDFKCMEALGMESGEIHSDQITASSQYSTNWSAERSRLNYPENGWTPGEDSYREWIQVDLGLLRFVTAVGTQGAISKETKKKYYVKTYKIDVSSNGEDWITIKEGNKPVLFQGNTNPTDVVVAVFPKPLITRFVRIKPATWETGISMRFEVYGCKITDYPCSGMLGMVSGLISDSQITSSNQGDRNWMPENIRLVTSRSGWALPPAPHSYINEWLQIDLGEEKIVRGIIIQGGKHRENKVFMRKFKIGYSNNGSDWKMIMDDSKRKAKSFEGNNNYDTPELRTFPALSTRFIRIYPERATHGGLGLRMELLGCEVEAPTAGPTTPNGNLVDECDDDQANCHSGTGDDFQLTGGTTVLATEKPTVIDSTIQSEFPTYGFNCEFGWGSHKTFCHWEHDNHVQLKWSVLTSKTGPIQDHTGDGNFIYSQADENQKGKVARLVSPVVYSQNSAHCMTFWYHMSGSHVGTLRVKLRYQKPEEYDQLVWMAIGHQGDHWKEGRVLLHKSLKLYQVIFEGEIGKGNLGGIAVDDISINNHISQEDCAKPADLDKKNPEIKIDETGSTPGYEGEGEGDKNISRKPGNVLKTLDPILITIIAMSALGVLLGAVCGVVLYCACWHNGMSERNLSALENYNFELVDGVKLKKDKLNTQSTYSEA
# DAGLB confirm – DAGLB (human) inhibition, confirmation screen. shares compounds with DAGLB inh. HEK293T DAGLB membrane lysate, EnzChek fluorogenic substrate. inhibition, % at 5.17 µM. actives 73% (n = 190). AID 504445;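 active means mean inhibition over triplicate wells above a set limit taken from the primary lipase screen, cut at about 34% in these data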;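 further: 0% = DAGLB with DMSO and 100% = wells lacking DAGLB enzyme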
# UCH37 confirm – reconfirmed inhibitor of human deubiquitinase UCH37. shares compounds with UCH37 DUB inh. Proteasome-bound UCH37, Ub-AMC cleavage fluorescence. inhibition, % at 20 µM. actives 27% (n = 480);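 active means average inhibition over replicates above about 50%, so the earlier screening hit is confirmed, limit read from the data; inactive means the rest, counted as false positives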;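 further: based on cleavage rate fitted by regression over a 30 min kinetic read; 0% = proteasome plus Ub-AMC and 100% = Ub-AMC without proteasome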
# * marks the source's active call; other numbers are inactive results; . = not tested or not shown; ! = a repeat was not active.
SMILES,MT1-MMP act inh,UCH37 DUB inh,DAGLB inh,Fh CTSL1 inh,NRP1-CendR mod,others
O=C1NC(=O)C(Nc2ccccc2)C(=O)N1,3,64*,-8,.,7,UCH37 confirm=-4
COC(=O)C1=C(c2ccc(F)cc2F)C[C@@H]2CC[C@H]1N2C(=O)N1CCOCC1,-3,-1,-4,.,16,
C[C@]12CCC(=O)C=C1CC[C@@H]1[C@@H]2CC[C@@]2(C)[C@H]1CC[C@]2(C)O,-3,1,3,.,-4,
C(=NNC1=NCCCCC1)c1c[nH]c2ccccc12,.,12,.,.,.,
O=C1c2cccc(N3CCNCC3)c2C2CCCCN12 (stereo not drawn),-5,.,.,.,21*,
C=C(C)CSc1nnc([C@@H](N)Cc2ccccc2)o1,-2,5,-2,-3,2,
CCOC(=O)C(CCCN(CC)CC)=NO,.,3,.,.,.,
O=C1NC(=O)N(c2ccc3c(c2)OCO3)C(=O)/C1=C\c1ccc(N2CCCCC2)o1,-82,29*,-7,7,-54,UCH37 confirm=44
Cc1cc(N(CCCl)CCCl)ccc1C=NN=C(N)c1cnccn1,.,5,.,.,.,
CN1C(=O)C(Cc2ccc(OCc3ccccc3)cc2)C(=O)N(C)C1=O,3,11,-2,1,9,
O=C1OCCN1N=Cc1ccc([N+](=O)[O-])o1,.,4,.,.,.,
CC12CCC3c4ccc(OP(=O)(N5CC5)N5CC5)cc4CCC3C1CCC2=O (stereo not drawn),2,1,1,.,26*,
COC(=O)C1=C(c2cccc(C#N)c2)C[C@@H]2CC[C@H]1N2C(=O)NCc1ccc(F)cc1,0,-1,2,.,0,
C[C@H]1CC=C[C@H]2[C@H](O)[C@H](C)[C@@](C)(O)[C@H]3[C@H](Cc4ccccc4)NC(=O)[C@]32[C@H](O)C=C[C@](C)(O)C1,.,0,.,.,.,
CCN(CC)C(=O)c1ccc(N(Cc2ccccc2)S(C)(=O)=O)cc1,0,1,0,.,8,
COC(=O)C1=C(c2ccc(OC(F)(F)F)cc2)C[C@@H]2CC[C@H]1N2C(=O)N1CCCC1,0,1,-4,.,-1,
NC(=S)NN=Cc1coc2ccccc2c1=O,.,-1,.,.,.,
O=P(CN1CCN(c2ccccc2)CC1)(N1CCCCC1)N1CCCCC1,-2,4,2,0,34*,
ON=C1CCC2CN(C3CCCCC3)CC2C1 (stereo not drawn),.,-1,.,.,.,
CC1(C(=O)O)CCCC2(C)c3cc(O)ccc3CCC12 (stereo not drawn),1,2,.,1,34*,
C[n+]1c(-c2ccccc2)c2cc(N)ccc2c2ccc(N)cc21,59,6,4,31*,56*,
CC(C)(C)n1nnnc1C(c1ccnc2ccccc12)N1CCC2(CC1)C(=O)NCN2c1ccccc1 (stereo not drawn),4,.,.,.,36*,
CCn1cc(C=c2sc3n(c2=O)C2c4ccccc4OC(C)(N=3)C2C(=O)OC)c(C)n1 (stereo not drawn),.,11,.,.,.,
COC(=O)C1=C(c2ccc(C(C)=O)cc2)C[C@@H]2CC[C@H]1N2C(=O)N1CCOCC1,6,0,-3,.,10,
Cc1ccccc1-n1c(O)c(/C=N/c2nccs2)c(=O)[nH]c1=O,-9,3,-2,17*!,-27,
SMILES,MT1-MMP act inh,UCH37 DUB inh,DAGLB inh,Fh CTSL1 inh,NRP1-CendR mod,others
CC(=O)C1C2c3ccccc3OC1(C)N=c1sc(=Cc3cn(C)nc3C)c(=O)n12 (stereo not drawn),.,3,.,.,.,
Cn1c(=O)c2c(nc(N/N=C/c3c(O)n(-c4ccccc4)c(=S)[nH]c3=O)n2C)n(C)c1=O,13,21*,1,4,5,
O=c1c2ccccc2nc(CSc2ncnc3nc[nH]c23)n1-c1ccccc1,0,1,-5,0,6,
Nc1ccc2ccc3cccc[n+]3c2c1,-174,.,-84,3,131,
CCN(CC)c1ccc(N=Cc2c(O)n(CCC3=CCCCC3)c(=O)[nH]c2=O)cc1,-212,-4,0,1,137,
CCOc1ccc(N2C(=O)/C(=C/c3ccco3)C(=O)NC2=S)cc1,-1,29*,13,4,-40,UCH37 confirm=99*
COC(=O)C1=C(c2cccc(C#N)c2)C[C@@H]2CC[C@H]1N2C(=O)NCc1cccc2ccccc12,3,47*,-3,.,-9,UCH37 confirm=13
COC[C@]12CN(C)C3C4[C@H](OC)C1C3([C@@H](OC)C[C@H]2O)[C@@H]1C[C@@]2(O)[C@H](OC(=O)c3ccccc3)[C@@H]1[C@]4(OC(C)=O)[C@@H](O)[C@@H]2OC,.,0,.,.,.,
COC(=O)C1=C(c2cc3ccccc3s2)C[C@@H]2CC[C@H]1N2C,-2,3,-4,.,22*,
COc1cc(OC)c(C=O)c(OC(=O)N(C)C)c1,2,-1,1,28*,-9,
Cc1ccccc1N1C(=O)NC(=O)/C(=C/c2ccc(N3CCOCC3)o2)C1=O,-48,21*,-10,11,-176,
Cn1ncnc2c(=O)n(C)c(=O)nc1-2,-27,100*,-25,111*,22,UCH37 confirm=100*
CC1=C2CCC3C(CCC4=CC(=O)CCC43C)C2CC1 (stereo not drawn),3,20*,-7,.,2,
CCCC12CN3CCN(CC(C3)C1=NNC(=O)c1ccncc1)C2,.,1,.,.,.,
CC1(C)CN=C(Nc2ccc(F)c(Cl)c2)S1,4,1,1,-6,27*,
CN1C(=O)C(=Cc2ccc(N3CCOCC3)o2)C(=O)N(C)C1=O,-26,30*,2,3,-124,UCH37 confirm=24
CCC1C2Cc3ccc(O)cc3C1(CC)CCN2C (stereo not drawn),-2,.,-3,.,32*,
CCc1ccccc1N1C(=O)/C(=C/c2ccc(N3CCN(C)CC3)o2)C(=O)NC1=S,-33,16,1,3,6,
CN1C(=O)C(Cc2cccc3ccccc23)C(=O)N(C)C1=O,-3,40*,2,-2,-8,UCH37 confirm=2
CC1CCCC(C)N1N=Cc1c[nH]c2ccc(Br)cc12 (stereo not drawn),.,6,.,.,.,
CC(=O)OC1(c2ccccc2)CC(C(C)(C)C)CN(C(C)(C)C)C1 (stereo not drawn),-4,1,0,35*,5,
O=C1C=C(N2CC2)c2ccccc2C1=O,19,.,1,.,25*,
NP(=O)(OCCCc1ccccc1)Oc1ccc(Cl)cc1 (stereo not drawn),3,5,35*,-1,1,DAGLB confirm=35*
COc1cc(O)cc2c1C(=O)OC(C)CCCC(=O)CCCC=C2 (stereo not drawn),.,5,.,.,.,
Cc1cc(CN(C)C)c(OC(=O)N(C)C)cc1C,3,-2,0,-1,-1,
CN1CC[C@@]23CCCC[C@@H]2[C@@H]1Cc1ccc(O)cc13,-14,1,-2,-3,-4,
O=C(N=Nc1c(O)[nH]c(=O)[nH]c1=O)C1COc2ccccc2O1 (stereo not drawn),-1,32*,0,0,0,UCH37 confirm=5
CC(CC(c1ccccc1)c1c(O)c2ccccc2oc1=O)=NNC(N)=S (stereo not drawn),.,1,.,.,.,
CN1C(=O)NC(=O)/C(=C\c2ccc([N+](=O)[O-])o2)C1=O,39,17,0,-2,-20,
